Screening data: PubChem BioAssay, Columbia University Molecular Screening Center
This excerpt belongs to a sample that is enriched for hits.
INS promoter act: activators of insulin promoter-driven GFP, primary screen, imaging, TRM-6 cells, eGFP reporter, cell count | plate-scaled: unstimulated 0, stimulated control 100 | activation, % at 2 µM | 0.81% of 130,000 active;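 active means activation at 2 µM above a set limit, confirmed on inspection of the cell images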;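 further: share of cells whose green reporter signal exceeds an intensity cutoff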
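Material: Human fetal islet-derived TRM-6 cells with tamoxifen-inducible insulin promoter–eGFP reporter | Medium: Low-glucose (5.5 mM) medium with tamoxifen | Probe or stimulus: Tamoxifen inducer, 0.75 µM, in seeding medium | Schedule: Tamoxifen pre-incubation 15 h overnight, then compound exposure 48 h at 37 °C | Detection: High-content imaging of fixed cells with Hoechst nuclear stain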
Large screens that a line does not name were inactive; [ ] = dose if it differs, or a comment.

O=C(Nc1ccccc1C(=O)NCC1CCCO1)c1ccc(Cl)cc1Cl (centres undefined)	none
CCCCC(Nc1ncnc2ccccc12)C(=O)O (centres undefined)	none
COc1ccccc1CC(=O)Nc1cc(Cl)ccc1O	none
CC(C)(C)C(=O)NCCc1nc2ccccc2n1CC(=O)c1ccc(Cl)cc1	none
COc1ccc(-c2nnc(SCC(=O)c3ccc[nH]3)n2-c2ccccc2)cc1	none
O=C(NCc1ccccn1)c1ccc(Cl)cc1Cl	none
O=C(/C=C/c1cccc(Cl)c1)Nn1c(-c2cccs2)nc2ccccc2c1=O	none
CC(CC(=O)Nc1nc2ccccc2[nH]1)c1ccccc1 (centres undefined)	none
COC(=O)c1ccc(Oc2nc(Nc3ccccc3)nc(N(C)C)n2)cc1	INS promoter act 585
O=C(COc1ccc([N+](=O)[O-])cc1)Nc1ccncc1	none
Cc1ccc(CS(=O)(=O)CCC(=O)NCCC2=CCCCC2)cc1	none
CCc1ccc(N2CC(C(=O)OC)CC2=O)cc1 (centres undefined)	none
Cc1ccc(NC(=O)CCC(=O)NNC(=O)COc2ccccc2)c(C)c1	none
COC(=O)C(C(=O)NCC1CCCO1)C1CCCCCC1 (centres undefined)	none
COc1ccc(N/N=C(C)/C(=N/O)C(=O)Nc2ccccc2)cc1	none
COc1ccccc1/C=C1\S/C(=N/NC(=O)c2cccc(Br)c2)NC1=O	none
CCOC(=O)C1=C(C)OC(N)=C(C#N)C1c1cc(Cl)c(OCC(N)=O)c(OC)c1 (centres undefined)	none
O=C(Nc1cccnc1)c1cn(-c2ccccc2)nc1-c1cccs1	none
COc1ccccc1CNC(=O)C(CCSC)NS(=O)(=O)c1ccc2c(c1)oc(=O)n2C (centres undefined)	INS promoter act 164
CCN1CCCC1CNCc1cccc(OC)c1OCc1ccccc1F (centres undefined)	none
COCCN1CCN(c2cc(-c3ccccc3)nc3cc(-c4cccc(F)c4)nn23)CC1	none
Cc1nnc(NC(=O)c2ccc(C)c(S(=O)(=O)N3CCCCCC3)c2)s1	none
COc1ccc(N2CCN(c3ncnc4c3nnn4Cc3ccccc3Cl)CC2)cc1	none
O=C(NCC1(c2ccccc2)CCCC1)c1ccc(Br)o1	none
CCOC(=O)N1CCN(C(=O)CSc2ccc(-c3ccncc3)nn2)CC1	none
CN(C)c1ccc(NC(=O)CC2NCCNC2=O)cc1 (centres undefined)	INS promoter act 488
Cc1cccnc1NC(=O)C1CCN(S(=O)(=O)c2cccs2)CC1	none
O=S(=O)(c1ccc(NC(=S)NCc2ccco2)cc1)N1CCCC1	none
CCOC(=O)C1(CCOc2ccccc2)CCN(Cc2ccc3nonc3c2)CC1	none
O=S(=O)(NC1CCCCC1)c1ccc(Br)cc1	none
Cc1ccc(-c2nnn(CC(=O)N(CC3CCCO3)C(C(=O)NC3CCCC3)c3ccc(O)cc3)n2)o1 (centres undefined)	none
COc1cc(OC)cc(C(=O)N[C@H](C(=O)OCC(=O)Nc2ccc(F)c(F)c2)C(C)C)c1	none
Cc1ccsc1C=C1C(=O)c2ccccc2C1=O	INS promoter act 312
Cc1ccc(CSc2nnc(-c3ccco3)n2N)cc1	none
O=C(CSc1nc2ccsc2c(=O)n1Cc1ccc(C(=O)O)cc1)NCC1CCCO1 (centres undefined)	none
COc1ccc(NC(=O)CSc2nnc(Cn3c(=O)sc4ccccc43)n2C)c(OC)c1	none
CC1CCCC(C)N1C(=O)CSc1nnc(-c2cccs2)o1 (centres undefined)	none
Cc1ccc(C)c(NC(=O)c2ccc[n+](Cc3ccc([N+](=O)[O-])cc3)c2)c1	INS promoter act 233
COc1ccc(CNC(=O)Cc2nn(C)c(=O)c3ccccc23)cc1	none
O=C(NC1CCC(NC(=O)C2CCCO2)CC1)C1CCCO1 (centres undefined)	none
Cc1ccc2ncnc(NCCCCCC(=O)O)c2c1	none
CCOc1ccc(NS(=O)(=O)c2ccc(NC(=S)NC(C)=O)cc2)cc1	none
Cc1ccc(C(=O)NC(=C(Cl)Cl)S(=O)(=O)c2ccc(Cl)cc2)cc1	none
Cc1ccc(-c2n[nH]c(=S)n2-c2ccccc2)cc1	INS promoter act 484.6
CCOC(=O)c1cccc(NC(=O)c2cccnc2)c1	none
C=C(C)COc1ccc2c3c(c(=O)oc2c1OCC(=C)C)CCC3	INS promoter act 142.9
COc1ccc(OCc2nnc(SCC(N)=O)n2-c2ccccc2OC)cc1	INS promoter act 160.0
COc1ccc(N(C(=O)c2ccco2)S(=O)(=O)c2ccc(F)cc2)cc1	INS promoter act 456.3
Cc1cc(C)n(C2CC(=O)N(c3ccccc3)C2=O)n1 (centres undefined)	none
CCN(Cc1ccccc1)C(=O)C1CCN(CC2CC=CCC2)CC1 (centres undefined)	none
Cc1onc(-c2ccccc2Cl)c1C(=O)Nc1ccccc1N1CCOCC1	INS promoter act 81
Cc1ccc(C(C(=O)NC2CCCC2)N(C(=O)Cc2cccs2)c2ccc(C)c(C)c2)o1 (centres undefined)	none
Cc1ccccc1/C=N/Nc1ccnc2cc(Cl)ccc12	none
COc1ccc(CCNC(=O)c2ccc3c(SCC(=O)O)c4c(nc3c2)CCCC4)cc1OC	none
CCCc1nccn1S(=O)(=O)c1cc(OC)ccc1OC	none
CC1=C(C(=O)Nc2ccc(Br)cc2)C(c2ccco2)NC(=O)N1 (centres undefined)	none
O=c1ccccn1CCOc1ccccc1Cl	none
COc1ccc(Nc2ccc([N+](=O)[O-])cc2[N+](=O)[O-])cc1	none
Cc1cc2c(ncn2C)c(NS(=O)(=O)c2ccc(Cl)cc2)c1C	none
CC(=O)Nc1ccc(NC(=O)COC(=O)CCc2nc3ccccc3s2)cc1	none
CC1=NN(C(C#N)c2cccc([N+](=O)[O-])c2)C(C)(C)C1 (centres undefined)	none
Clc1ccc(-c2nnc(-c3ccccc3)o2)c(Cl)c1	none
NC(=O)CSc1nnc(COc2ccccc2)n1CCc1ccccc1	none
COC(=O)CN1C(=O)S/C(=C/c2ccc(N3CCCCC3)o2)C1=O	INS promoter act 183.9
CCN(CC)c1ccc(-c2nnc(SCC(=O)Nc3ccccc3C#N)n2-c2ccccc2)cc1	none
COc1ccc(OC)c(S(=O)(=O)N2CCC(C(=O)NCCc3ccccc3)CC2)c1	none
CCC(CC)C(=O)N=C1SC2CS(=O)(=O)CC2N1CCc1ccc(OC)cc1 (centres undefined)	none
Cc1ccccc1NC(=O)COc1ccc(Br)cc1C	INS promoter act 431
O=Cc1cn(-c2ccc(F)cc2)c2ccccc12	none
Cc1cc(Cl)ccc1OCC(=O)Nc1ccccc1N1CCOCC1	none
Cc1ccnc(NC(=S)NC(=O)c2cccs2)c1	none
COc1ccc(N(CC(=O)NCCSCc2c(F)cccc2Cl)S(C)(=O)=O)cc1OC	none
O=C(O)c1ccccc1C(=O)N1CCN(C(=O)c2ccccc2Cl)CC1	none
O=C(CSc1nnc(Cc2cccs2)n1Cc1ccco1)Nc1cc(Cl)cc(Cl)c1	none
CC(C)(C)C1CCc2c(C(=O)NNC(=O)CCC(=O)O)csc2C1 (centres undefined)	none
Cc1nnc(NC(=O)c2sc3nc(-c4cccs4)cc(C(F)(F)F)c3c2N)s1	INS promoter act 106.8[may fluoresce]
CCCCN(C(=O)NC(=O)Nc1c(C)cc(C)cc1C)S(C)(=O)=O	INS promoter act 164
Cc1ccc(NC(=O)CNC2CCS(=O)(=O)C2)cc1C (centres undefined)	none
